ChEMBL document CHEMBL1671809, “Discovery of phosphoric acid mono-{2-[(E/Z)-4-(3,3-dimethyl-butyrylamino)-3,5-difluoro-benzoylimino]-thiazol-3-ylmethyl} ester (Lu AA47070): a phosphonooxymethylene prodrug of a potent and selective hA(2A) receptor antagonist” (J Med Chem, 2011)
≈ marks a conversion by molar mass, not a printed value. Each block holds one molecule with its values, some of them ahead of it.

Experiments:
Adenosine receptor A2a [1] = biological target: T1, Adenosine receptor A2a (Homo sapiens, UniProt P29274); assay: Displacement of [3H]-ZM241385 from human adenosine A2A receptor expressed in high five cells at 10 uM after 30 mins by scintillation counting
T1 sequence (P29274 whole entry): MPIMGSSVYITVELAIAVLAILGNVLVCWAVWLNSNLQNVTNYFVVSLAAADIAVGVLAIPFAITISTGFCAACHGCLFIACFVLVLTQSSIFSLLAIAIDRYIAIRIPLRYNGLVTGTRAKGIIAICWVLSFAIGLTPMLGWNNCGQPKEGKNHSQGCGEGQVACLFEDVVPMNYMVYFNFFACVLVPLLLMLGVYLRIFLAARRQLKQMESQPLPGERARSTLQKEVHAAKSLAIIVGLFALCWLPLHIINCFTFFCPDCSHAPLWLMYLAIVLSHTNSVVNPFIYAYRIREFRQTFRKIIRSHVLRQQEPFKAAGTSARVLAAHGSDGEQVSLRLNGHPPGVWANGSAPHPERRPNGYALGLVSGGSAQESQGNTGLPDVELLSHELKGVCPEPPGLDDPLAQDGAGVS
Outline: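 hA2A membranes from baculovirus-infected High Five cells (harvested 72 h), pretreated with adenosine deaminase 2 U/mL for 30 min at 37 C. Membranes at 10.6 μg protein/well were incubated with 1 nM [3H]-ZM241385 in 50 mM Tris/HCl pH 7.4 for 30 min at 25 C. GF/B filtration, scintillation counting. Nonspecific binding by CGS15943. Percent displacement at 10 μM.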

Liver microsomes [2] = assay: Intrinsic clearance in human liver microsomes at 1 uM after 60 mins by LC-MS/MS analysis; format: ADME, Microsome; settings: 1 h
Outline: (§1)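 Compound at 1 μM with human or rat liver microsomes (0.5 mg protein/mL) plus NADPH at 37 C. Samples at 0, 5, 15, 30 and 60 min, quenched with acetonitrile, analysed by LC-MS/MS.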

Liver microsomes [3] = assay: Intrinsic clearance in rat liver microsomes at 1 uM after 60 mins by LC-MS/MS analysis; format: ADME, Microsome; settings: 1 h; outline: as §1
Cytochrome P450 1A2 = biological target: T2, Cytochrome P450 1A2 (Homo sapiens, UniProt P05177); assay: Inhibition of recombinant CYP1A2 after 28 mins; format: ADME
T2 sequence (P05177 whole entry): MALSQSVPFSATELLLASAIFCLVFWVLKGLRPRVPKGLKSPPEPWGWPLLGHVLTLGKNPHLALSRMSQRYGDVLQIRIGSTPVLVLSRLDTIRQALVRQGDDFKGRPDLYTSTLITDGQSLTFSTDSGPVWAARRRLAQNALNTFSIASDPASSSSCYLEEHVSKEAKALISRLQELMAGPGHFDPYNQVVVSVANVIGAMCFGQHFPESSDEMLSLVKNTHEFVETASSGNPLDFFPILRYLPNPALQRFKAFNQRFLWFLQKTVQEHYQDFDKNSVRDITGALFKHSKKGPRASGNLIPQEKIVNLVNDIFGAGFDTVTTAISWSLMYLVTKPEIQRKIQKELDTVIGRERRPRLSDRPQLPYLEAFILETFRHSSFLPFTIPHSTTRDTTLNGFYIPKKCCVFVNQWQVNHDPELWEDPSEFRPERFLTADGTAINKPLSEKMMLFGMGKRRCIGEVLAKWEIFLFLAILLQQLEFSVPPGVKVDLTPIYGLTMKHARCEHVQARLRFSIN
Outline: (§2)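 Recombinant CYP supersomes incubated in phosphate buffer with eight compound concentrations (40-0.02 μM) and fluorogenic substrates. CYP1A2: 7-ethoxy-3-cyanocoumarin 10 μM, 28 min. CYP2C19: same substrate 50 μM, 45 min. CYP2D6: AMMC 3 μM, 45 min. CYP3A4: resorufin benzyl ether 100 μM, 30 min. Fluorescent metabolite read; IC50 relative to uninhibited controls.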

Cytochrome P450 2C19 = Cytochrome P450 2C19 (Homo sapiens, UniProt P33261); assay: Inhibition of recombinant CYP2C19 after 45 mins; format: ADME; outline: as §2
Sequence of Cytochrome P450 2C19 (P33261 whole entry): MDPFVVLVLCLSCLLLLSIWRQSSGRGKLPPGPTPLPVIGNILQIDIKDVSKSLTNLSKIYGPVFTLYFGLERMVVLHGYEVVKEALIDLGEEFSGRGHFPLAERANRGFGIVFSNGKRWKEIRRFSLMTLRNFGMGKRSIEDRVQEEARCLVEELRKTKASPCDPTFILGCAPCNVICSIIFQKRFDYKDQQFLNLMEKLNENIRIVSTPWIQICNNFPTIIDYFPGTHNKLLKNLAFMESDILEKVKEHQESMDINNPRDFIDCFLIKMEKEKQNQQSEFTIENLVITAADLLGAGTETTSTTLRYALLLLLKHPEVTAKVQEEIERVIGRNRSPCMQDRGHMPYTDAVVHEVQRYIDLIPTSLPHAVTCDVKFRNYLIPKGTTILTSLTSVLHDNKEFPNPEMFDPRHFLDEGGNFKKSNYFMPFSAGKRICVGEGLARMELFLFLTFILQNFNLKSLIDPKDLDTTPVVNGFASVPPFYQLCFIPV

Cytochrome P450 2D6 = Cytochrome P450 2D6 (Homo sapiens, UniProt P10635); assay: Inhibition of recombinant CYP2D6 after 45 mins; format: ADME; outline: as §2
Sequence of Cytochrome P450 2D6 (P10635 whole entry): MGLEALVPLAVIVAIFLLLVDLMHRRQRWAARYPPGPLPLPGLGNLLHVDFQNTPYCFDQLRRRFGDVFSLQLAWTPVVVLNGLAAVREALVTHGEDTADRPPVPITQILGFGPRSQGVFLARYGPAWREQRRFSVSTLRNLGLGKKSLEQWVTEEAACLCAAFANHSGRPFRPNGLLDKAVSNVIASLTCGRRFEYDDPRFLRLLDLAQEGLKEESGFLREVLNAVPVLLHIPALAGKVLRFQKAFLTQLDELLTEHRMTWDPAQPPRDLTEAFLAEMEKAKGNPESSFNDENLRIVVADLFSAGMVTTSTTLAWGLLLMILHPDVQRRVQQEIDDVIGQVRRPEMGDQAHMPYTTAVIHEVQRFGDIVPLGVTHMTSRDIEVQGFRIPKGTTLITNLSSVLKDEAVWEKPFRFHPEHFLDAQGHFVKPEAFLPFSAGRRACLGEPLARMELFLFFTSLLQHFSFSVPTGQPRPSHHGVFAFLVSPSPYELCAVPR

Mus musculus = assay: Reversal of haloperidol-induced hypolocomotion in po dosed NMRI mouse administered 30 mins before haloperidol challenge measured for 20 mins; format: functional
Outline: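 Male NMRI mice (n = 8/group) were given compound po in 25% cremophor/saline, then haloperidol 0.63 mg/kg sc 30 min later. After 15 min they went into photocell activity boxes, and locomotion was recorded for 20 min. ED50 by sigmoidal fit with top 100 and bottom 0.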

Adenosine receptor A2a [4] = biological target: T1, Adenosine receptor A2a; assay: Displacement of [3H]-ZM241385 from human adenosine A2A receptor expressed in high five cells after 30 mins by scintillation counting
Adenosine receptor A1 = biological target: T3, Adenosine receptor A1 (Homo sapiens, UniProt P30542); assay: Displacement of [3H]-DPCPX from human adenosine A1 receptor expressed in CHO cells after 30 mins by scintillation counting; format: cell-based
T3 sequence (P30542 whole entry): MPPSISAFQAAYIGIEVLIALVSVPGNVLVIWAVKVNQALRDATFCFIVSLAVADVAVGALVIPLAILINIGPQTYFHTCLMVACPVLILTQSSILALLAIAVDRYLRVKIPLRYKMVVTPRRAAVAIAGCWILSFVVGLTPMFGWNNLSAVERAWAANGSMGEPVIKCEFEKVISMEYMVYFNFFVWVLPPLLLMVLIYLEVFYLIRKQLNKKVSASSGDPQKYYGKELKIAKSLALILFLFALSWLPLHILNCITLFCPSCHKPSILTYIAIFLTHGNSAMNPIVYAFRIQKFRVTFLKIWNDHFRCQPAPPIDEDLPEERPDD
Outline: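 CHO-hA1 membranes at 10.8 μg protein/well, pretreated with adenosine deaminase (2 U/mL, 30 min, 37 C), were incubated with 1 nM [3H]-DPCPX in 50 mM Tris/HCl pH 7.4 for 30 min at 25 C across 10 compound concentrations. Filtration on PEI-soaked GF/B, scintillation counting. Nonspecific binding by CGS15943. Ki by Cheng-Prusoff. Means of ≥2 determinations.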

Homo sapiens = species: Homo sapiens; assay: Selectivity ratio of Ki for human adenosine A1 receptor to Ki for human adenosine A2A receptor
[5] = Aqueous solubility of the compound at pH 6.9; format: physicochemical; settings: buffer
[6] = Chemical stability of the compound assessed as half life; format: physicochemical
Outline: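 Prodrug was dissolved in water, filtered, and diluted to approximately 0.05 mg/mL in buffers of different pH. Sealed vials were stored at 50 C to accelerate hydrolysis. Samples were diluted 1:1 with acetonitrile and analysed by HPLC for prodrug and hydrolysis products.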

Rattus norvegicus [7] = assay: Tmax in Sprague-Dawley rat assessed as 4-(3,3-Dimethyl-butyrylamino)-3,5-difluoro-N-thiazol-2-yl-benzamide level at 1.5 mg/kg, po; format: ADME, organism-based; design: dose 1.5 mg/kg, route oral; settings: in vivo
Outline: (§3)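 Prodrugs dosed po in aqueous 10% hydroxypropyl β-cyclodextrin (2 mL/kg) to rats; doses expressed as parent-drug equivalents; n = 3. Six tail-vein blood samples (~100 μL) taken between 5 and 420 min. Parent drug in plasma measured by HTLC-MS/MS. Profiles fitted with a one-compartment model; AUC extrapolated to infinity.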

Rattus norvegicus [8] = assay: Cmax in Sprague-Dawley rat assessed as 4-(3,3-Dimethyl-butyrylamino)-3,5-difluoro-N-thiazol-2-yl-benzamide level at 1.5 mg/kg, po; format: ADME, organism-based; design: dose 1.5 mg/kg, route oral; settings: in vivo; outline: as §3
Rattus norvegicus [9] = assay: Oral bioavailability in Sprague-Dawley rat assessed as 4-(3,3-Dimethyl-butyrylamino)-3,5-difluoro-N-thiazol-2-yl-benzamide level at 1.5 mg/kg; format: ADME, organism-based; settings: in vivo; outline: as §3
Rattus norvegicus [10] = assay: AUC in Sprague-Dawley rat assessed as 4-(3,3-Dimethyl-butyrylamino)-3,5-difluoro-N-thiazol-2-yl-benzamide level at 15 mg/kg, po; format: ADME, organism-based, Plasma; design: dose 15 mg/kg, route oral; settings: in vivo; outline: as §3
Rattus norvegicus [11] = assay: Tmax in Sprague-Dawley rat assessed as 4-(3,3-Dimethyl-butyrylamino)-3,5-difluoro-N-thiazol-2-yl-benzamide level at 15 mg/kg, po; format: ADME, organism-based; design: dose 15 mg/kg, route oral; settings: in vivo; outline: as §3
Rattus norvegicus [12] = assay: Cmax in Sprague-Dawley rat assessed as 4-(3,3-Dimethyl-butyrylamino)-3,5-difluoro-N-thiazol-2-yl-benzamide level at 15 mg/kg, po; format: ADME, organism-based; design: dose 15 mg/kg, route oral; settings: in vivo; outline: as §3
Rattus norvegicus [13] = assay: Oral bioavailability in Sprague-Dawley rat assessed as 4-(3,3-Dimethyl-butyrylamino)-3,5-difluoro-N-thiazol-2-yl-benzamide level at 15 mg/kg; format: ADME, organism-based; settings: in vivo; outline: as §3
[14] = biological target: T4, Adenosine receptor A1 (Homo sapiens) (UniProt P30542); assay: Displacement of [3H]-DPCPX from human adenosine A1 receptor expressed in CHO cells at 10 uM after 30 mins by scintillation counting; format: cell-based
T4 sequence (whole entry): T3 sequence (P30542 whole entry)

Cytochrome P450 2C9 = Cytochrome P450 2C9 (Homo sapiens, UniProt P11712); assay: Inhibition of recombinant CYP2C9 after 45 mins; format: ADME
Sequence of Cytochrome P450 2C9 (P11712 whole entry): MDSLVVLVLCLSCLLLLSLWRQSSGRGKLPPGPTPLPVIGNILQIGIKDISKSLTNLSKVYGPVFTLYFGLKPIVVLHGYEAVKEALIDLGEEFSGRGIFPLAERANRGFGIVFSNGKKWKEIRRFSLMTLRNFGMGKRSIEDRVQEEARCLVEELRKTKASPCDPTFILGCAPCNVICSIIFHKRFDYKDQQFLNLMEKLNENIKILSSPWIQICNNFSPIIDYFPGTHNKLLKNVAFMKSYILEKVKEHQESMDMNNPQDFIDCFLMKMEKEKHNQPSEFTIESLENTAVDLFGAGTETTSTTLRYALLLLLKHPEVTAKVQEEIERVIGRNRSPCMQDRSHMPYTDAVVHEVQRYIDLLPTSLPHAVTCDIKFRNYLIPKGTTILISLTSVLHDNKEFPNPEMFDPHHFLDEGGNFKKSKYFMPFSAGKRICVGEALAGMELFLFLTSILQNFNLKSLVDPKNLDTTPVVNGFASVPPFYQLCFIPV

Cytochrome P450 3A4 = Cytochrome P450 3A4 (Homo sapiens, UniProt P08684); assay: Inhibition of recombinant CYP3A4 after 30 mins; format: ADME
Sequence of Cytochrome P450 3A4 (P08684 whole entry): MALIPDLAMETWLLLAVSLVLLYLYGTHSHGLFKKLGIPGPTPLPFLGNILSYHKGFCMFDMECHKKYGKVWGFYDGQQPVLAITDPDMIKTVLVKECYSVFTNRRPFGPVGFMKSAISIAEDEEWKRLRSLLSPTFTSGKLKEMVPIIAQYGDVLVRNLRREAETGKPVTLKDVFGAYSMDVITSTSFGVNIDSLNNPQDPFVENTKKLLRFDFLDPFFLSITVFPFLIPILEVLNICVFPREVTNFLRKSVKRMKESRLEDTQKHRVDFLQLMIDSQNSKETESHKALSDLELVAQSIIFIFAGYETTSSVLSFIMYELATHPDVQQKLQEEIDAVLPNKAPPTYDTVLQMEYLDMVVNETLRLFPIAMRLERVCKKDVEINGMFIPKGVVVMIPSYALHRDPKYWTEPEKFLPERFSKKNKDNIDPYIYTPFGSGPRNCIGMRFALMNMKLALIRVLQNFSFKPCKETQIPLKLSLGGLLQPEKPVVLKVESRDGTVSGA
Outline: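 Recombinant CYP supersomes incubated in phosphate buffer with eight compound concentrations (40-0.02 μM) and fluorogenic substrates. CYP3A4: resorufin benzyl ether 100 μM, 30 min. Fluorescent metabolite read; IC50 relative to uninhibited controls.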

Caco-2 = assay: Efflux ratio of permeability from basolateral to apical over apical to basolateral side in human Caco2 cells after 21 to 28 days by LC-MS/MS analysis

inhibition (Adenosine receptor A2a [1]): 18%
Compound: CC(C)(C)CC(=O)Nc1ccc(NC(=O)c2nccs2)cc1

Ki (Adenosine receptor A2a [4]): 0.022 µM
Ki (Adenosine receptor A1): 0.21 µM
Ratio Ki (Homo sapiens): 10
Compound: CC(C)(C)CC(=O)Nc1ccc(C(=O)Nc2nccs2)cc1Cl

Ki (Adenosine receptor A2a [4]): 0.0092 µM
Ki (Adenosine receptor A1): 0.65 µM
Ratio Ki (Homo sapiens): 71
Compound: CC(C)(C)CC(=O)Nc1ccc(C(=O)Nc2nccs2)cc1F

solubility [5]: 8600 µg/mL (≈ 18.6 mM)
half-life [6]: > 66.7 days
Tmax (Rattus norvegicus [7]): 30 min
Cmax (Rattus norvegicus [8]): 869 ng/mL
F (Rattus norvegicus [9]): 55%
AUC (Rattus norvegicus [10]): 35000 ng·h/mL
Tmax (Rattus norvegicus [11]): 24 min
Cmax (Rattus norvegicus [12]): 6413 ng/mL
F (Rattus norvegicus [13]): 66%
Compound: CC(C)(C)CC(=O)Nc1c(F)cc(C(=O)/N=c2\sccn2COP(=O)(O)O)cc1F

Ki (Adenosine receptor A2a [4]): 0.012 µM
Ki (Adenosine receptor A1): 0.22 µM
Ratio Ki (Homo sapiens): 18
Compound: COc1c(C(=O)Nc2nccs2)ccc(NC(=O)CC(C)(C)C)c1F

Ki (Adenosine receptor A2a [4]): 0.35 µM
inhibition [14]: 54%
CL (Liver microsomes [2]): 0.8 L/min
CL (Liver microsomes [3]): 18 mL/min
IC50 (Cytochrome P450 1A2): > 40 µM
IC50 (Cytochrome P450 2C9): > 40 µM
IC50 (Cytochrome P450 2C19): 36 µM
IC50 (Cytochrome P450 2D6): > 40 µM
IC50 (Cytochrome P450 3A4): > 40 µM
Ratio (Caco-2): 0.7
Compound: CCCC(=O)Nc1ccc(C(=O)Nc2nccs2)cc1

Ki (Adenosine receptor A2a [4]): 0.3 µM
Compound: CC(C)C(=O)Nc1ccc(C(=O)Nc2nccs2)cc1

Second part, the molecule before the results:

Compound: CC(C)(C)CNC(=O)c1ccc(NC(=O)c2nccs2)cc1
inhibition (Adenosine receptor A2a [1]): 0%

Compound: CCn1c(=O)c2c(nc(/C=C/c3ccc(OC)c(OC)c3)n2C)n(CC)c1=O [ISTRADEFYLLINE]
CL (Liver microsomes [2]): 0.1 L/min
CL (Liver microsomes [3]): 11 mL/min
IC50 (Cytochrome P450 1A2): > 40 µM
IC50 (Cytochrome P450 2C19): > 40 µM
IC50 (Cytochrome P450 2D6): > 40 µM
ED50 (Mus musculus): 0.13 mg/kg

Compound: CCCCC(=O)Nc1ccc(C(=O)Nc2nccs2)cc1
Ki (Adenosine receptor A2a [4]): 0.19 µM
inhibition [14]: 69%
CL (Liver microsomes [2]): 2.3 L/min
CL (Liver microsomes [3]): 54 mL/min
IC50 (Cytochrome P450 1A2): > 40 µM
IC50 (Cytochrome P450 2C9): 40 µM
IC50 (Cytochrome P450 2C19): > 40 µM
IC50 (Cytochrome P450 2D6): > 40 µM
IC50 (Cytochrome P450 3A4): > 40 µM
Ratio (Caco-2): 0.7

Compound: COc1cc(C(=O)Nc2nccs2)ccc1NC(=O)CC(C)(C)C
Ki (Adenosine receptor A2a [4]): 0.017 µM
Ki (Adenosine receptor A1): 0.34 µM
Ratio Ki (Homo sapiens): 20

Compound: Cc1cc(C(=O)Nc2nccs2)ccc1NC(=O)CC(C)(C)C
Ki (Adenosine receptor A2a [4]): 0.019 µM
Ki (Adenosine receptor A1): 0.46 µM
Ratio Ki (Homo sapiens): 24

Compound: CC(C)(C)CNC(=O)c1ccc(C(=O)Nc2nccs2)cc1
Ki (Adenosine receptor A2a [4]): 0.11 µM
